Active and inactive are the calls of the source. No cut-off for these calls is given here.
Tests used:
dengue virus type 2 [1] = test: Antiviral activity against DENV2 16681 infected in African green monkey Vero E6 cells assessed as reduction in virus induced cytopathic effect measured after 96 hrs by reverse phase contrast microscopy; assay type: functional, organism-based; details: Vero C1008
In short: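 Vero E6 cells in DMEM infected with DENV2 16681 at MOI 0.01, compound added immediately (screen at 10 μM, then 0, 0.1, 1, 10 μM). Photographed 96 h post infection by phase-contrast microscopy. CPE reduction scored qualitatively (−, +, ++, +++).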

dengue virus type 2 [2] = test: Antiviral activity against DENV2 16681 infected in African green monkey Vero E6 cells assessed as reduction in virus induced cytopathic effect at 10 uM measured after 96 hrs by reverse phase contrast microscopy; assay type: functional, organism-based; details: Vero C1008
In short: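 Vero E6 cells in supporting DMEM infected with DENV2 strain 16681 (MOI 0.01), then treated immediately with compound at 10 μM. After 96 h incubation, cytopathic effect photographed by reverse phase-contrast microscopy and scored semi-quantitatively (−, +, ++, +++) against infected controls.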

[3] = Therapeutic index, ratio of CC50 for African green monkey Vero E6 cells to IC50 for DENV2 16681 infected in African green monkey Vero E6 cells; assay type: toxicity, Vero C1008; details: read-out: Ratio CC50/IC50
In short: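 TI = CC50/IC50. CC50 comes from the Vero E6 MTT survival test. IC50 comes from the NS4B-positive cell fraction by immunofluorescence in DENV2 16681-infected Vero E6 cells (MOI 0.01, 96 h, 0–10 μM).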

Vero C1008 = test: Cytotoxicity against African green monkey Vero E6 cells assessed as reduction in survival rate measured after 48 hrs by MTT assay; assay type: cell-based; details: chlorocebus sabaeus, vero c1008, 48 h
In short: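 MTT viability test on Vero E6 cells in DMEM over a range of compound concentrations. CC50 calculated from survival of treated cells relative to mock cells.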

dengue virus type 2 [4] = test: Antiviral activity against DENV2 16681 infected in African green monkey Vero E6 cells assessed as inhibitory rate of NS4B positive cells measured after 96 hrs incubation by DAPI staining based immunofluorescence method; assay type: functional, organism-based; details: for IC50: Dengue virus, 16681, Vero C1008, 96 h; for inhibition: Vero C1008
In short: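 Vero E6 cells in DMEM, infected with DENV2 strain 16681 at MOI 0.01 and treated with compound (0, 0.1, 1, 10 μM; single 10 μM for screening). After 96 h, immunofluorescence with anti-NS4B antibody and DAPI nuclear counterstain. Infectivity = NS4B-positive cells / DAPI-stained cells. Inhibitory rate = (1 − NS4B-positive % treated / NS4B-positive % mock-treated infected) × 100. IC50 derived from NS4B-positive percentages across concentrations.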

dengue virus type 2 [5] = test: Antiviral activity against DENV2 16681 infected in African green monkey Vero E6 cells assessed as inhibitory rate of NS4B positive cells at 10 uM measured after 96 hrs incubation by DAPI staining based immunofluorescence method; assay type: functional; details: Dengue virus, 16681, Vero C1008, 96 h
In short: (§1)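 Vero E6 cells in DMEM infected with DENV2 strain 16681 at MOI 0.01, treated at once with compound (0, 0.1, 1, 10 μM), 96 h. Immunofluorescence with anti-NS4B antibody and DAPI counterstain. Infectivity taken as NS4B-positive cells over DAPI-stained total cells. Inhibitory rate = (1 − NS4B-positive % treated infected / NS4B-positive % mock-treated infected) × 100.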

dengue virus type 2 [6] = test: Antiviral activity against DENV2 16681 infected in human A549 cells assessed as reduction in virus induced cytopathic effect at 0.1 to 10 uM measured after 120 hrs post infection by light microscopy; assay type: functional, organism-based
dengue virus type 2 [7] = test: Antiviral activity against DENV2 16681 infected in African green monkey Vero E6 cells assessed as inhibitory rate of NS4B positive cells at 1 uM measured after 96 hrs incubation by DAPI staining based immunofluorescence method; assay type: functional; details: Dengue virus, 16681, Vero C1008, 96 h; in short: as §1
dengue virus type 2 [8] = test: Antiviral activity against DENV2 16681 infected in human A549 cells assessed as inhibitory rate of NS4B positive cells at 0.1 to 10 uM measured after 120 hrs post infection by DAPI staining based immunofluorescence method; assay type: functional, organism-based

SMILES | inhibition (dengue virus type 2 [1]) | inhibition (dengue virus type 2 [2]) | selectivity ratio [3] | CC50 (Vero C1008) | IC50 (dengue virus type 2 [4]) | inhibition (dengue virus type 2 [4]) | inhibition at 10 µM (dengue virus type 2 [5]) | inhibition (dengue virus type 2 [6]) | inhibition at 1 µM (dengue virus type 2 [7]) | inhibition (dengue virus type 2 [8])
COC(=O)[C@H](CCSC)NC(=O)[C@H]1O[C@@H](O[C@H]2[C@@H](O[C@H]3CC[C@]4(C)[C@H]5C(=O)C=C6[C@@H]7C[C@@](C)(C(=O)N[C@@H](CCSC)C(=O)OC)CC[C@]7(C)CC[C@@]6(C)[C@]5(C)CC[C@H]4C3(C)C)O[C@H](C(=O)N[C@@H](CCSC)C(=O)OC)[C@@H](O)[C@@H]2O)[C@H](O)[C@@H](O)[C@@H]1O | Dose-dependent effect | Active | > 22.2 | > 100 µM | 4.5 µM | Dose-dependent effect | 66.3% |  |  | 
CC1(C)[C@@H](O[C@H]2O[C@H](C(=O)N[C@@H](Cc3ccc(O)cc3)C(=O)O)[C@@H](O)[C@H](O)[C@H]2O[C@@H]2O[C@H](C(=O)N[C@@H](Cc3ccc(O)cc3)C(=O)O)[C@@H](O)[C@H](O)[C@H]2O)CC[C@]2(C)[C@H]3C(=O)C=C4[C@@H]5C[C@@](C)(C(=O)N[C@@H](Cc6ccc(O)cc6)C(=O)O)CC[C@]5(C)CC[C@@]4(C)[C@]3(C)CC[C@@H]12 | Dose-dependent effect | Active | > 46.5 | > 100 µM | 2.2 µM | Dose-dependent effect | 68.5% |  |  | 
CC[C@H](C)[C@H](NC(=O)[C@H]1O[C@@H](O[C@H]2[C@@H](O[C@H]3CC[C@]4(C)[C@H]5C(=O)C=C6[C@@H]7C[C@@](C)(C(=O)N[C@H](C(=O)O)[C@@H](C)CC)CC[C@]7(C)CC[C@@]6(C)[C@]5(C)CC[C@H]4C3(C)C)O[C@H](C(=O)N[C@H](C(=O)O)[C@@H](C)CC)[C@@H](O)[C@@H]2O)[C@H](O)[C@@H](O)[C@@H]1O)C(=O)O | Dose-dependent effect | Active | > 76.3 | > 100 µM | 1.3 µM | Dose-dependent effect | 95.7% | Active | 20.2% | Active
CC1(C)[C@@H](O[C@H]2O[C@H](C(=O)O)[C@@H](O)[C@H](O)[C@H]2O[C@@H]2O[C@H](C(=O)O)[C@@H](O)[C@H](O)[C@H]2O)CC[C@]2(C)[C@H]3C(=O)C=C4[C@@H]5C[C@@](C)(C(=O)O)CC[C@]5(C)CC[C@@]4(C)[C@]3(C)CC[C@@H]12 [GLYCYRRHIZIN] | Dose-dependent effect | Active | > 12.3 | > 100 µM | 8.1 µM | Dose-dependent effect | 70.5% |  |  | 
COC(=O)CCCCCCCCCCNC(=O)[C@H]1O[C@@H](O[C@H]2[C@@H](O[C@H]3CC[C@]4(C)[C@H]5C(=O)C=C6[C@@H]7C[C@@](C)(C(=O)O)CC[C@]7(C)CC[C@@]6(C)[C@]5(C)CC[C@H]4C3(C)C)O[C@H](C(=O)NCCCCCCCCCCC(=O)OC)[C@@H](O)[C@@H]2O)[C@H](O)[C@@H](O)[C@@H]1O | Dose-dependent effect | Active | > 80 | > 100 µM | 1.2 µM | Dose-dependent effect | 79.5% |  |  | 

From ChEMBL document CHEMBL4396972, “Glycyrrhizic acid derivatives as Dengue virus inhibitors” (Bioorg Med Chem Lett, 2019)
